Reference: the array DNA melting data of Ke et al. (doi:10.1101/2024.01.08.574731)

Key:
[1] = folding enthalpy; higher = less favourable; fluorescence melt of hairpins on a sequencing array, two-state fit; conditions: sodium 0.088 M
Summary of the method: (§1)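 Hairpins were imaged by Cy3 fluorescence on a sequenced MiSeq flow cell with annealed Cy3 and quencher oligos, in 50 mM Na-HEPES pH 8.0, 25 mM NaCl, in 2.5 °C steps up to 60 °C. Bootstrapped two-state fits of normalised signals gave melting temperature and folding enthalpy. Four replicates were combined by inverse variance, and fitted temperatures were raised by 9.35 °C to match UV melts.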

[2] = melting temperature; fluorescence melt of hairpins on a sequencing array, two-state fit, raised by 9.35 °C to match UV melts; conditions: sodium 0.088 M
Summary of the method: as §1

Sequence	folding enthalpy [1] [kJ/mol]	Tm [2] [°C]
GCGAACGGAAACGCTCAC (.((.((....)).)).)	-59.9	34
GGAGCCGGAAACGGCCCC ((.((((....)))).))	-64.7	58.5
GGTTGGGGAAACCCGATC (.(.(((....))).).)	-90.2	34.4
GATCATGCACATGATC ((((((....))))))	-174	56.3
GAGGCGGGAAACCGCTTC ((.((((....)))).))	-66.7	51
TAGAGGAAACTCTA (((((....)))))	-37.4	32.1
GATCATTATCATGATC ((((((....))))))	-163	45.8
GATCGGTGACCGATC ((((((...))))))	-162	55.5
GACACAGGAAACTGCGTC (((.(((....))).)))	-97.7	45.3
GATCAGCTTCTGATC ((((((...))))))	-132	49.1
GCCGACGAAAGTCCTGGC ((((((....)))..)))	-84.7	45.1
GGACATACGAAAGTATCC (((..(((....))))))	-45.5	26.8
GGATCCGGAAACGGGTTC (.(.(((....))).).)	-70.2	38
GCGGTGGGAAACTGCCGC ((((..(....)..))))	-174	56.6
GGACAGGGAAACCTGTTC (.(((((....))))).)	-95.9	50
GATCAGACATCTGATC ((((((....))))))	-166	48.2
GACGGCGAAAGCCGGTC ((((((....))).)))	-48.6	64
GGGTTCGAAAGAAGTCCC ((((((....)))..)))	-84.6	32.7
GCAAGGCGAAAGCCGAGC ((..(((....)))..))	-122	65
CGCGGAAATCTCCGCG ((((((....))))))	-168	62.2
GCTCGCGAAAGCGGGAGC ((((((....)))..)))	-65.8	55.1
GGTCACGAAAGTGGTACC ((((((....)))..)))	-59.7	42.7
GGACCTGGAAACAGGTTC (.(((((....))))).)	-115	52.7

Sequence	folding enthalpy [1] [kJ/mol]	Tm [2] [°C]
GATGGACGAAAGTCAATC (((.(((....))).)))	-110	48.1
GATCTAATAATAGATC ((((((....))))))	-92.1	35.5
GATCACGAAAGTGACATC ((((((....)))..)))	-42.4	30
GGACCAGGAAACCGGTCC (((((.(....).)))))	-148	54.6
GTTAGAGGAAACTCTAAC (((((((....)))))))	-166	51.6
GGTACCGAAAGGTCAACC ((((((....)))..)))	-64.2	34.5
GACATCGGAAACGGTGTC ((((.((....)).))))	-197	52.2
GATCCATTAGTGGATC ((((((....))))))	-154	53
GTTTCCGAAAGGACAAAC ((((((....)))..)))	-40.1	26.1
GAGAACGAAAGTTAGCTC ((((((....)))..)))	-41.9	24.5
GCACCGCGAAAGCTATGC (((..((....))..)))	-53.6	31.1
GATCAGGTCACTGATC ((((((....))))))	-192	59.4
GATCACCCCGTGATC ((((((...))))))	-181	57.5
GAGTTACGAAAGTAGCTC (((.(((....))).)))	-144	51.2
GCTAGGCGAAAGCCGTGC ((..(((....)))..))	-58.2	57.7
GGTTCTCGAAAGAGGACC (((.(((....))).)))	-179	57.2
GGAGTCGAAAGACGTTCC ((((((....)))..)))	-47.2	37.6
GTCGTATCGAAAGATGAC (((..(((....))))))	-83.5	34.1
GGTAGCGAAAGCTTGACC ((((((....)))..)))	-58.2	35.7
GTTCGAGGAAACTCAAAC (((.(((....))).)))	-57.9	31
GTTCGGGGAAACTCGAAC (((((.(....).)))))	-129	51.3
GATCGGTAGCCGATC ((((((...))))))	-177	55.4
GTCTTAGGAAACCAAGAC (((((.(....).)))))	-129	34.4

Sequence	folding enthalpy [1] [kJ/mol]	Tm [2] [°C]
GCTCCGCCGAAAGGCAGC (((..(((....))))))	-41.4	35.1
GCGTTGTAACGC ((((....))))	-114	56.8
GCGCAGGGAAACCTGTGC ((.((((....)))).))	-117	57.7
GACGAACGAAAGTTAGTC (((.(((....))).)))	-150	49.9
GTTATGGGAAACCACAAC (((.(((....))).)))	-62.3	29.2
GATCGACAGATCGATC ((((((....))))))	-67.4	54.8
GCCCTGCGAAAGCACCGC ((..(((....)))..))	-32.8	32.4
GTTGCAGGAAACTACAAC ((((.((....)).))))	-116	37
GTTGGCGGAAACGCTAAC (((.(((....))).)))	-129	53.1
GAGTGGGGAAACCCACCC (.(((((....))))).)	-50.9	42.7
GAAACGGGAAACCGTCTC ((.((((....)))).))	-56.4	32.9
GAAAACGCGAAAGCGTTC (((..(((....))))))	-37	41.1
GCCACGCGAAAGCCTCGC ((.(.((....)).).))	-32.1	27
GATCCACAGTGGATC ((((((...))))))	-169	49.7
GCAAGCGAAAGCTATGC ((((((....))).)))	-96.2	51.2
CGGCTACGGAAACGTCCG (((..(((....))))))	-55.7	36.6
GGGCGAGGAAACTCGTCC ((.((((....)))).))	-174	58.2
GCGGGCGCGAAAGCGCGC (((..(((....))))))	-30.3	63
GATCTACGCCTAGATC ((((((....))))))	-141	42.6
GTGGGCCGAAAGGCTCAC (((.(((....))).)))	-124	69.2
GCTAGCGAAAGCTCGAGC ((((((....)))..)))	-61.2	35.6
GTGAGTACGAAAGTACAC (((..(((....))))))	-68.3	42.2
GTTCTTGGAAACAGGAAC ((((.((....)).))))	-143	39.9

Sequence	folding enthalpy [1] [kJ/mol]	Tm [2] [°C]
GAGATCGGAAACGATCCC (.(((((....))))).)	-54	42.9
GCGACGATCGC ((((...))))	-56.7	42.4
GTGAAACGAAAGTTCAC (((.(((....))))))	-76.7	47.6
GGTAAGCCGAAAGGCACC (((..(((....))))))	-64.3	42
GATCTACCTTAGATC ((((((...))))))	-134	39.1
GTGAACCCGAAAGGGCAC (((..(((....))))))	-65.9	38.9
GCTGCGCGAAAGCAAAGC (((..((....))..)))	-128	62
GGTTACGAAAGTATAACC ((((((....)))..)))	-83.8	37.2
CGGGGCCGGAAACGGCCG (((..(((....))))))	-20.4	53.8
GCGCCCGCGAAAGCGCGC (((..(((....))))))	-67.8	58.5
GATCTGCATGCAGATC ((((((....))))))	-195	62.4
GATCCGAAGGCGGATC ((((((....))))))	-119	52.3
GCTGTAACGAAAGTTAGC (((..(((....))))))	-85.6	35
GATCTCGGAAACGGGATC ((((.((....)).))))	-146	51.3
GCTCAAGGAAACTTGGGC ((.((((....)))).))	-156	50
GGCGGTCGAAAGACAGCC (((.(((....))).)))	-146	67.7
CTAAGGAAACTTAG (((((....)))))	-44.6	29.8
GTACTGACGAAAGTCTAC (((..(((....))))))	-27.8	21.8
GATCTCTATGAGATC ((((((...))))))	-131	54.6
CGCGGATCGCTCCGCG ((((((....))))))	-120	69.2
GCTTCGGGAAACTGAAGC (((((.(....).)))))	-173	53.2
GGGCACTCGAAAGAGCCC (((..(((....))))))	-130	50.9
GCACAAGGAAACTTATGC (((.(((....))).)))	-78.1	29.4
